ABHD5 PLIN5 PPI: inhibitors of human ABHD5-perilipin-5 interaction. Q00G26+Q8WTS1. inhibition, % at 4 µM. AID 602281. actives 0.78% (n = 360,000). Split G. princeps luciferase complementation, luminescence, 4 h;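 active = inhibition above the mean inhibition across every tested compound plus 3 SD, cut at about 22% in these data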;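 note: 0% = DMSO only wells and the 100% control is not disclosed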
NadD inh: NadD (S. aureus) enzyme inhibition; actives 0.78% (n = 360,000); inhibition, % at 20 µM; purified NadD enzyme, colorimetric absorbance read-out; in the data active = inhibition above about 26%
B2AR ag: agonists of human beta-2 adrenergic receptor inducing internalization; P07550; Am2.2-beta2AR cells, FAP receptor internalization, flow cytometry; response, % (concentration not given with the values); actives 0.43% (n = 340,000); AID 504454;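 active = response above a set limit, near 3 SD of response in nonfluorescent compounds, cut at about 42% in these data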
Target sequence (P07550 whole entry, looked up): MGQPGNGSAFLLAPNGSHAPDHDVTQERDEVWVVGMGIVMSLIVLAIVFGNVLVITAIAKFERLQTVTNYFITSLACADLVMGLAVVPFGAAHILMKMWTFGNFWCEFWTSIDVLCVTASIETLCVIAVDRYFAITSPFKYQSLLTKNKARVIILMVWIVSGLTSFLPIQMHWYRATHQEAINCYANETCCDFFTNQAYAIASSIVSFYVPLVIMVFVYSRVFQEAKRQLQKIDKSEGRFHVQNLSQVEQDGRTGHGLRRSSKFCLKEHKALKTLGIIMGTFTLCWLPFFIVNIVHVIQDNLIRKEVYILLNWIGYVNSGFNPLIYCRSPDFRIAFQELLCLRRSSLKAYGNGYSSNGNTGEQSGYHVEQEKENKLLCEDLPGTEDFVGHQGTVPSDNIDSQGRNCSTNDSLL
SENP1 FRET inh: SENP1 (human) catalytic domain inhibition; Q9P0U3; recombinant SENP1 catalytic domain, CyPet-SUMO1-YPet FRET cleavage; inhibition, % at 10 µM; actives 0.21% (n = 360,000); AID 624204;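 active = inhibition at least 30% at 10 µM, raw YFP signal under a set limit, fluorescence ratio 0.5 to 1.5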;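 note: 0% = enzyme with DMSO and 100% = no enzyme wells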
Target sequence (Q9P0U3 419-644 limits assumed): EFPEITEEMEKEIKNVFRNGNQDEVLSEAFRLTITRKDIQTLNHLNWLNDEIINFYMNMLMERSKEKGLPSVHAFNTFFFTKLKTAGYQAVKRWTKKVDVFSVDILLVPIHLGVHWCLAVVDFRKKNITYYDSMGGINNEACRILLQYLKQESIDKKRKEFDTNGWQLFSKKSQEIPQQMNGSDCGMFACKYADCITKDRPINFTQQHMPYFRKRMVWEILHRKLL
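Material: hSENP1 catalytic domain, recombinant; medium: Tris pH 8 with BME, BSA, NP40 and catalase; compound: single concentration of 10 µM compound, 0.5% DMSO final; technique: FRET read of cyan and yellow fluorescence; timing: 50 min enzyme reaction, room temperature, light-protected; reagent: SFCypet-SUMO1-SFYpet substrate at 25 nM; control set: no-enzyme low, enzyme-DMSO high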
GRK2 aptamer HTS: inhibitors of human GRK2 displacing RNA aptamer; bead flow cytometry, FAM-aptamer displacement from GRK2; inhibition of aptamer binding, % at 10 µM; actives 0.59% (n = 330,000); AID 488847; P25098;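 active = inhibition of aptamer binding above 40%, roughly 3 SD of noise, on plates passing a quality check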;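 note: median bead fluorescence of bound FAM aptamer so fluorescent compounds give negative values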
ABHD5 PLIN5 conf: ABHD5-PLIN5 interaction inhibition, confirmed; biochemical ABHD5-PLIN5 interaction, luminescence; actives 67% (n = 2,200); inhibition, % at 4 µM; shares compounds with ABHD5 PLIN5 PPI; in the data active = inhibition above about 23%;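 note: 0% = DMSO vehicle wells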
HNF4 split-luc: active in HNF4 split-luciferase counter-screen for ABHD5-PLIN5 inhibitors. inhibition, % at 4 µM. actives 77% (n = 2,200). AID 651674. HNF4 dimerization, luminescence, biochemical. shares compounds with ABHD5 PLIN5 PPI;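 active = mean inhibition across replicate wells exceeding the computed hit threshold, cut at about 13% in these data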;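 note: light from luciferase halves that rejoin when HNF4 fusion proteins dimerize; 0% = DMSO only wells and the 100% control is not given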
An asterisk follows results filed as active; / = no result given. Sampled rows, rich in hits. Any-hit rate of the full collection: about 2.5%.

SMILES	ABHD5 PLIN5 PPI	NadD inh	B2AR ag	SENP1 FRET inh	GRK2 aptamer HTS	ABHD5 PLIN5 conf	HNF4 split-luc
CCCn1c2ccccc2c2cnn(CC(=O)NCCCN3CCN(c4ccccc4)CC3)c(=O)c21	7	-4	7	2	0	/	/
CCCCn1c(=O)[nH]c(=O)c2c1nc(-c1ccccc1OC(F)F)n2C	6	0	-7	-2	1	/	/
O=C(OCC(=O)N1N=C(c2ccc(Cl)cc2)CC1c1ccco1)c1cncc(Br)c1 (stereo not drawn)	35*	24	-2	-11	2	76*	89*
CC(=O)N=c1c(C#N)cc2c(=O)n3cccc(C)c3nc2n1Cc1ccco1	49*	10	-4	-38	10	13	14*
C=C1C(=O)C23C(O)C1CCC2C12CCCC(C)(COC(C)=O)C1C(O)C3(O)OC2 (stereo not drawn)	91*	-3	58*	-1	/	92*	113*
CC(C)C[C@H](NC(=O)c1[nH]cnc1C(=O)Nc1ccc(CNC(=O)OC(C)(C)C)cc1)C(=O)OC(C)(C)C	-7	17	5	-2	0	/	/
O=C(Nc1nc2ccccc2[nH]1)NC1CCCCC1	102*	-1	-5	1	3	4	3
CC(C)(C)NC(=O)C(c1ccc(C(F)(F)F)cc1)n1c(=O)c(-c2ccco2)nc2ccccc21 (stereo not drawn)	60*	/	/	-28	/	87*	38*
O=C(N/N=C/C=C/c1ccco1)/C(=C/c1ccccc1)NC(=O)c1ccccc1	33*	30	-10	-2	0	52*	49*
O=C(/C(=C/c1ccccc1)n1cncn1)c1ccc(Cl)cc1Cl	33*	2	21	-1	1	90*	57*
N#Cc1cc2c(=O)n3ccccc3nc2n(Cc2ccco2)c1=NC(=O)c1ccco1	50*	10	5	-30	13	7	26*
COc1cc(/C=C/C(=O)c2ccc(Cl)s2)cc(OC)c1O	38*	3	-3	4	4	74*	38*
Cc1ccc[n+](CC(=O)Nc2ccc([N+](=O)[O-])cc2)c1	1	-7	0	1	0	/	/
CCCC(=O)NC(c1ccco1)c1cc([N+](=O)[O-])c2cccnc2c1O (stereo not drawn)	35*	7	10	2	3	17	24*
CC(C)c1ccc(N2C=Nc3ccc(C(C)C)cc3C2)cc1	36*	-1	12	-1	3	24*	10
Cc1ccc(OCC(=O)Nc2ccc(C)c(F)c2)c([N+](=O)[O-])n1	-5	-3	-6	1	/	/	/
COc1cccc(NC(=S)NNC(=O)CCn2cc([N+](=O)[O-])cn2)c1	-3	0	4	0	3	/	/
COc1ccc(OCC(=O)Nc2ccc3c(c2)nc(CCn2ccccc2=O)n3C)cc1	1	7	-4	2	2	/	/
CC(C)Nc1nc(Cl)nc(N(C#N)CN2C(=O)c3ccccc3S2(=O)=O)n1	19	-2	10	1	0	/	/
CCCCCN(C(=O)CSc1n[nH]c(-c2ccc(C)cc2)n1)c1c(N)n(CCCC)c(=O)[nH]c1=O	-4	8	16	-13	2	/	/
CCOC(=O)c1c(C)oc2c1c(CN1CCN(CCO)CC1)c(O)c1ccccc12	35*	4	22	-2	/	63*	25*
CCCCC[C@@H](/C=C/C1C(=O)C=C[C@H]1C/C=C\CCCC(=O)OC)OC(C)=O (stereo partly drawn)	28*	0	22	0	/	42*	63*
COc1cccc(F)c1C(C[N+](=O)[O-])c1c(N)n(C)c(=O)n(C)c1=O (stereo not drawn)	31*	-8	9	1	3	30*	68*
Cc1ccc(-c2csc(Nc3ccc(S(N)(=O)=O)cc3)n2)o1	32*	9	3	-18	0	65*	100*
COc1ccccc1C=NNC(=O)c1ccncc1	7	1	8	1	/	/	/
SMILES	ABHD5 PLIN5 PPI	NadD inh	B2AR ag	SENP1 FRET inh	GRK2 aptamer HTS	ABHD5 PLIN5 conf	HNF4 split-luc
COc1cc2c(cc1OC)C(C)N(CCc1ccc(Cl)cc1)CC2 (stereo not drawn)	24*	-7	-4	-5	0	24*	0
O=C1N=C(N2CCCC2)S/C1=C\c1cn[nH]c1-c1ccccc1	/	/	/	/	0	/	/
Nc1nc(N)c(N=Nc2ccccc2)c(=O)[nH]1	-5	-4	-1	-11	/	/	/
Cc1cc(/C=N/NC(=O)c2ccc(O)cc2)c(C)n1CC(C)C	2	1	-6	-1	3	/	/
O=[N+]([O-])c1ccc(/C=N/Nc2ccc3ccccc3c2)o1	28*	4	-20	38*	3	31*	17*
CC1=C(CO)C(=O)OC([C@@H](C)C2CC[C@H]3C4C[C@H]5O[C@]56[C@@H](O)C=CC(=O)[C@]6(C)C4CC[C@]23C)C1 (stereo partly drawn)	65*	6	22	-3	0	77*	77*
CCc1sc(C(C2C(=O)CC(C)(C)CC2=O)C2C(=O)CC(C)(C)CC2=O)cc1[N+](=O)[O-]	52*	9	22	2	1	101*	98*
COc1ccc(N(C)C(=O)Cc2c(C(=O)O)n(C)c3ccccc23)c(OC)c1	3	-5	-1	2	1	/	/
CCOC(=O)/C=C/S(=O)(=O)c1ccc(NC(C)=O)cc1	77*	-3	16	3	1	78*	109*
CC(C)(C)OC(=O)N1CCC(C(=O)Nc2cccc(C(=O)NC3CC3)c2)CC1	2	4	1	0	/	/	/
CC(C)(C)c1ccc(C(=O)NCC(=O)N2CCCCCC2)cc1	-4	-7	0	0	2	/	/
O=C(NCc1ccccc1)C(c1ccc(C(F)(F)F)cc1)n1c(=O)c(-c2ccco2)nc2ccccc21 (stereo not drawn)	74*	/	/	-64	/	95*	44*
Cc1cn([C@@H](CCCCNC(=O)OC(C)(C)C)C(=O)NCCCCCCCCCCC(=O)N2CCN(C(=O)OC(C)(C)C)CC2)nn1	24*	-2	21	2	4	3	-10
CN(C)c1ccc(/C=C2/C[N+](C)(C)C/C(=C/c3ccc(N(C)C)cc3)C2=O)cc1	39*	-1	-559	-28	/	50*	42*
CSCCC(c1nc2ccccc2[nH]1)n1c(=O)c(-c2ccco2)nc2ccccc21 (stereo not drawn)	34*	/	/	-31	/	34*	40*
COC(=O)c1cccc(S(=O)(=O)N(Cc2ccco2)Cc2cc3cc(OC)ccc3[nH]c2=O)c1	42*	-3	17	0	1	56*	66*
NC(=O)CC(NC(=O)c1ccccc1)c1ccc(NCCN2CCOCC2)c([N+](=O)[O-])c1 (stereo not drawn)	-5	-1	6	1	4	/	/

Screening data as filed in PubChem BioAssay.
